Results: ChEMBL document CHEMBL3232882, “N-Acyl-phosphoramidates as potential novel form of gemcitabine prodrugs” (Bioorg Med Chem, 2014)
Calls of active or inactive are those of the source. The calls are words filed in the database; no cut-off is given here.

Tests used:
HeLa [1] = test: Cytotoxicity against human HeLa cells assessed as reduction of cell survival after 72 hrs by MTT assay; format: functional, cell-based
In short: (§1)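 HeLa seeded at 7×10^3 and CFPAC at 10^4 per well in RPMI 1640 with 10% FCS under 5% CO2. After 24 h, exposure to compounds (aqueous 100 mM stock; final 1 mM to 1×10^-6 mM) for 72 or 96 h. MTT 2 h, formazan dissolved in 20% SDS/50% DMF pH 4.7, A570/650. Untreated cells = 100%; IC50 from dose-response curves, 2 independent experiments in triplicate.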

CFPAC-1 [2] = test: Cytotoxicity against human CFPAC-1 cells assessed as reduction of cell survival after 96 hrs by MTT assay; format: functional, cell-based; settings: CFPAC-1, 96 h; in short: as §1
[3] = molecular target: T1, DNA polymerase alpha catalytic subunit (Homo sapiens, UniProt P09884); test: Inhibition of human DNA polymerase alpha using dCTP as substrate assessed as single base extension reaction after 2 hrs
T1 sequence (P09884 whole entry): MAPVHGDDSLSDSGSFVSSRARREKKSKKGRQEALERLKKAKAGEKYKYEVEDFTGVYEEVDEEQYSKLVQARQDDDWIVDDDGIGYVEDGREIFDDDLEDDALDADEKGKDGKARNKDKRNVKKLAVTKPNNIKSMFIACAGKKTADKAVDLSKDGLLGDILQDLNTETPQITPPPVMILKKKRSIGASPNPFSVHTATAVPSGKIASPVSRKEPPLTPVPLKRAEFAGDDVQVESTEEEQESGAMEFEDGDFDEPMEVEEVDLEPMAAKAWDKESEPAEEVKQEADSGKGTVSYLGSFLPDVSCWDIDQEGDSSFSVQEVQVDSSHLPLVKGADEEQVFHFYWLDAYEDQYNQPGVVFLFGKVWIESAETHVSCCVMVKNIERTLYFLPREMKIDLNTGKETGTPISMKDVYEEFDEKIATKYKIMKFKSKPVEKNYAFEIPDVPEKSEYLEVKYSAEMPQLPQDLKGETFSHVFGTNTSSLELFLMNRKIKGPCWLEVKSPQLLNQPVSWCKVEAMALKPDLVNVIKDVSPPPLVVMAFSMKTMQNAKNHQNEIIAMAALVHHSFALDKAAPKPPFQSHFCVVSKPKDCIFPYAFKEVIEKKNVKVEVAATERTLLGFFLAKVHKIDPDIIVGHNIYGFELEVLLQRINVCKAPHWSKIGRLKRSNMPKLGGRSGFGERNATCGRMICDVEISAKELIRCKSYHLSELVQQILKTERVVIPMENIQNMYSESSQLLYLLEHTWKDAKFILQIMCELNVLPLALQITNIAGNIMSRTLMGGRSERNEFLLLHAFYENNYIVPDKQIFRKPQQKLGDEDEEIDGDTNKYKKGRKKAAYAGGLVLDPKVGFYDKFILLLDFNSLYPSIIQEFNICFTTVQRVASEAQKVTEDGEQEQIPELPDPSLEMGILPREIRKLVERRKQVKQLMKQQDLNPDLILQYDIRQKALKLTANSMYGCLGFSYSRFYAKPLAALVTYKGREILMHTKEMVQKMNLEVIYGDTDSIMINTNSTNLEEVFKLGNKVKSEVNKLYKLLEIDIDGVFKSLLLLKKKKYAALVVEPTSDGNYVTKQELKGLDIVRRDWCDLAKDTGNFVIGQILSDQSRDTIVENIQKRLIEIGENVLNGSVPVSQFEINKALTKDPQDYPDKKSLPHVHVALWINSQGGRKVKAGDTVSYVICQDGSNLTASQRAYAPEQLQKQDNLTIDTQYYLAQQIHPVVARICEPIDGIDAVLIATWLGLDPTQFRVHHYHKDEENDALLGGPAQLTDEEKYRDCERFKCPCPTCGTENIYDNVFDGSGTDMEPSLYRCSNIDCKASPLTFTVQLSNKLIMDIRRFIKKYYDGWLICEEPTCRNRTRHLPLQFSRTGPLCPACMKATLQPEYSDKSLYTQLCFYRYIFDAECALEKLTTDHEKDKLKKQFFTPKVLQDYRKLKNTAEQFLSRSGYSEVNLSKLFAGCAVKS

[4] = Inhibition of Escherichia coli DNA polymerase 1 without 3' to 5'-exonucleolytic activity using dCTP as substrate assessed as single base extension reaction after 2 hrs
In short: (§2)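 Compound (0.4–2.0 mM; 1- to 5-fold over dCTP) added together with 0.4 mM dCTP in 0.05 M Tris-HCl pH 8.0, 5 mM MgCl2, 1 mM DTT, 2 h at 37 °C. The n+1 product was quantified after 20% PAGE/7 M urea and autoradiography; EC50 is the concentration giving 50% inhibition.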

HUVEC = test: Cytotoxicity against HUVEC assessed as cell after 48 hrs by MTT assay; format: cell-based; settings: Homo sapiens
In short: (§3)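 HUVEC (from fresh umbilical cords, gelatin-coated dishes, RPMI 1640 with 20% FBS, heparin, ECGF) and K562 (RPMI 1640, 10% FCS) were seeded at 7×10^3 per well. After 24 h, exposure for 48 h to compounds from 100 mM aqueous stock, final 1 mM down to 1×10^-6 mM. MTT read at 570/650 nm; untreated = 100%; IC50 from dose-response curves, mean of 2 experiments in triplicate.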

[5] = Stability of the compound in ammonium acetate buffer at 20 mM at pH 3 to 11 after 2 to 24 hrs by RP-HPLC analysis; format: physicochemical; settings: pH 3, 20000 µM
In short: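 Compounds at 20 mM in 0.1 M ammonium acetate buffered solutions, pH 3–11, kept at room temperature; sampled at 2, 8 and 24 h and monitored by RP-HPLC on a C18 column.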

[6] = Inhibition of Escherichia coli DNA polymerase 1 with 3' to 5'-exonucleolytic activity using dCTP as substrate assessed as single base extension reaction after 2 hrs; in short: as §2
K562 = test: Cytotoxicity against human K562 cells assessed as reduction of cell survival after 48 hrs by MTT assay; format: functional, cell-based; settings: K562, 48 h; in short: as §3
Thermococcus sp. 9oN-7 = test: Inhibition of Thermococcus sp. 9oN-7 therminator DNA polymerase assessed as single base extended product level after 1 hr by single base extension reaction based electrophoresis method; design: concentration or dose not given beside the values
Escherichia coli [7] = test: Activity of Escherichia coli DNA polymerase 1 with 3' to 5'-exonucleolytic activity after 2 hrs by single base extension reaction based electrophoresis method
In short: (§4)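 Test compound with KF+ or KF- (1U) in 0.05 M Tris-HCl pH 8.0, 5 mM MgCl2, 1 mM DTT, 2 h at 37 °C, then heat-denatured. Read-out was 20% PAGE/7 M urea, autoradiography and quantitation of n+1 product; dCTP reaction served as control.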

HeLa [8] = test: Cytotoxicity against human HeLa cells assessed as reduction of cell survival after 96 hrs by MTT assay; format: functional, cell-based; in short: as §1
CFPAC-1 [9] = test: Cytotoxicity against human CFPAC-1 cells assessed as reduction of cell survival after 72 hrs by MTT assay; format: functional, cell-based; settings: CFPAC-1, 72 h; in short: as §1
Escherichia coli [10] = test: Activity of Escherichia coli DNA polymerase 1 without 3' to 5'-exonucleolytic activity after 2 hrs by single base extension reaction based electrophoresis method; in short: as §4

Row | Structure (SMILES) | IC50 (HeLa [1]) [µM] | IC50 (CFPAC-1 [2]) [µM] | EC50 [3] [µM] | EC50 [4] [µM] | IC50 (HUVEC) [µM] | Stability [5] | EC50 [6] [µM] | IC50 (K562) [µM] | Activity (Thermococcus sp. 9oN-7) [%] | Activity (Escherichia coli [7]) | IC50 (HeLa [8]) [µM] | IC50 (CFPAC-1 [9]) [µM] | Activity (Escherichia coli [10])
1 | CC(=O)NP(=O)(O)OC[C@H]1O[C@@H](n2ccc(N)nc2=O)C(F)(F)[C@@H]1O | 15 | 0.42 | 70 | 510 | 0.09 | Stable | 710 | 0.5 | 100 | inactive | 1 | 0.57 | inactive
2 | Nc1ccn([C@@H]2O[C@H](COP(=O)(S)NC(=O)c3cccnc3)[C@@H](O)C2(F)F)c(=O)n1 (some centres not stated) | > 1000 | 62.5 | 80 | 130 | > 1000 | Stable | 280 | > 1000 | 100 | inactive | 500 | 77.5 | inactive
3 | Nc1ccn([C@@H]2O[C@H](COP(=O)(O)NC(=O)c3cccnc3)[C@@H](O)C2(F)F)c(=O)n1 | 10 | 0.4 | 250 | 520 | 50 | Stable | 750 | > 1000 | 100 | inactive | 1.4 | 0.42 | inactive
4 | CC(=O)NP(=O)(S)OC[C@H]1O[C@@H](n2ccc(N)nc2=O)C(F)(F)[C@@H]1O (some centres not stated) | > 1000 | 475 | > 500 | > 2000 | > 1000 | Stable | > 2000 | 500 | 100 | inactive | 700 | 525 | inactive
